# Screening results as filed in PubChem BioAssay.
# SKKanGAS inh: SKKanGAS growth inhibition; S. pyogenes SKKanGAS, kanamycin growth, BacTiter-Glo, 6 h; inhibition, % at 7.5 µM; 300,000 tested, 1.3% active; AID 1662;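 active = mean replicate score, as percent of positive control median, at least 50; inconclusive = mean below 50 but one replicate at or above 50; inactive = mean and every replicate below 50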;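 note: strain carries kanamycin resistance gene driven by streptokinase promoter and grows in 40 µg/ml kanamycin; loss of luminescence reflects streptokinase promoter inhibition or plain growth inhibition; 0% = median of DMSO wells and 100% = positive control at its reference dose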
# Beta apoptosis: blocks beta cell apoptosis. 300,000 tested, 0.8% active. INS-1E cytokine-induced death, ATP luminescence, 48 h; percent of positive-control rescue, neutral wells zero. protection from apoptosis, % (test concentration not listed);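 active = Every replicate reaches about 75%, or at least half do and their mean reaches it too, limit read from the data; inconclusive = At least half of replicates reach the limit but their mean does not; inactive = Under half of replicates reach the limit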;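 note: 0% = cytokine-treated negative control wells and 100% = positive control rescue; higher means more ATP so stronger rescue from cytokine killing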
# CSC inhib: cancer stem cell inhibition. cancer stem cell-like cells viability, luminescence. inhibition, % at 7.5 µM. 300,000 tested, 1.1% active. AID 2717; in the data active = inhibition above about 75%; inconclusive = no clear call, values can overlap the other calls; tested in HMLE shEcad cells
# UPR CHOP act: activators of apoptotic arm of unfolded protein response (CHOP); CHO-CHOP luciferase reporter, UPR activation, luminescence; percent of tunicamycin response over DMSO baseline; activation, % at 10 µM; 330,000 tested, 0.34% active; AID 449763;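 active = at 10 µM dose, activation of 40% or more, normalized to positive control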;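 note: 100% = tunicamycin at 10 µg/mL and 0% = DMSO alone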
#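 Evaluation: % reporter activation, DMSO baseline versus tunicamycin full activation; System: CHO-CHOP luciferase reporter cell line; Input: 500 cells/well; Incubation: 6 h compound treatment, 37 °C; Measured by: Steady-Glo luciferase luminescence; Dosing: one dose, 10 µM in 0.5% DMSO; Buffer or medium: F12 medium, 10% FBS; Benchmarks: positive tunicamycin 10 µg/mL, negative DMSO alone.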
# Mdm2 MdmX PPI: inhibitors of human Mdm2/MdmX interaction; O15151+Q00987; SaOS-2 split-luciferase Mdm2/MdmX complementation, luminescence; inhibition, % at 8 µM; 330,000 tested, 3% active; AID 485346;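 active = inhibition of at least 50% at 8 µM in the primary screen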
# Target sequence (O15151 whole entry, looked up): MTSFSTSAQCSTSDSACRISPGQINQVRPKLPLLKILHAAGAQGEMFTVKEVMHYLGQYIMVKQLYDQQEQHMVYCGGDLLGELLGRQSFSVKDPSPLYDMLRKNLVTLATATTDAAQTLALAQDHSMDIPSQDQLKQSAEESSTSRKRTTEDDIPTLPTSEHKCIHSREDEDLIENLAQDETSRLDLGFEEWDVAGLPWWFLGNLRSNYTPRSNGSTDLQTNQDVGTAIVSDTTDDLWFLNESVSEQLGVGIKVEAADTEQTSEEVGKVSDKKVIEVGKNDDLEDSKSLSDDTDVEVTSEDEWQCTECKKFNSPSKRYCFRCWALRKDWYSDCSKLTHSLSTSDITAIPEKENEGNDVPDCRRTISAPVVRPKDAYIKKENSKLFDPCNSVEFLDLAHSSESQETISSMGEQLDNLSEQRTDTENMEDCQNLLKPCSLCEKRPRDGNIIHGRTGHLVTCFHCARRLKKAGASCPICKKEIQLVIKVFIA
# Target sequence (Q00987 whole entry, looked up): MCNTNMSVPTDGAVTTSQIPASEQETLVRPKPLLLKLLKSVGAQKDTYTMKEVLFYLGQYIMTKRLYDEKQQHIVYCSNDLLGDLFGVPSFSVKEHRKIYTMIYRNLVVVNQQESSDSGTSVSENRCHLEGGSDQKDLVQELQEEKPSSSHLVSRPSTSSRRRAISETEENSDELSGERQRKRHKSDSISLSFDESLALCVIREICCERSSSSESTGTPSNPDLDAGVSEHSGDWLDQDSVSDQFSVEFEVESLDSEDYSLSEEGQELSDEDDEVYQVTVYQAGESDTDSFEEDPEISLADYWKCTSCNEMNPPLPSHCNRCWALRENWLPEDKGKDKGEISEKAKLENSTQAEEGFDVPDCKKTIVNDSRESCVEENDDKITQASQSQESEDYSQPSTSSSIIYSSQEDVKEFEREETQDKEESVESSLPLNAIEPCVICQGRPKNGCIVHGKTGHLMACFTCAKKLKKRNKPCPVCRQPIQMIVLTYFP
# UPR XBP1 act: activators of adaptive arm of unfolded protein response (XBP1). CHO-XBP1 luciferase reporter, IRE1-XBP1 UPR activation, luminescence; percent of tunicamycin response, DMSO as zero. AID 463104. activation, % at 20 µM. 330,000 tested, 0.33% active;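 active = versus positive control, 20 µM dose yields 30% or more activation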;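 note: 100% = tunicamycin at 10 µg/mL and 0% = DMSO only wells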
#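 Material: IRE1-XBP1 luciferase reporter CHO line / Quantity: one thousand reporter cells per well / Buffer or medium: F12 with 10% serum / Compound: 20 µM single concentration, DMSO 1% / Times: 6 h treatment, 37 °C / Detection: Steady-Glo luciferase glow luminescence, 10 min after reagent addition / Benchmarks: tunicamycin high, DMSO low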
# The depositor's hits bear a star; u = inconclusive; x = no result given. Most compounds without a hit are left out; they make up all but 4.8% or so of the library.
SMILES,SKKanGAS inh,Beta apoptosis,CSC inhib,UPR CHOP act,Mdm2 MdmX PPI,UPR XBP1 act
Cc1cccc(NCC(=O)N/N=C\c2cccc(Oc3ccccc3)c2)c1,58*,1,29,-1,18,0
O=C(NC1CC2CCC(C1)N2Cc1ccccc1)c1ccccc1Cl (stereo not given),6,-3,0,-1,-26,-3
CCn1c(=O)c2c(nc(SCC(=O)N3CCC(C)CC3)n2C)n(C)c1=O,0,0,-16,3,-6,-7
CCN(C1CCCCC1)S(=O)(=O)c1ccc(S(=O)(=O)NCc2ccncc2)cc1,4,103*,17,5,23,0
O=C(Nc1ccc(N2CCN(C(=O)c3ccco3)CC2)cc1)c1ccc([N+](=O)[O-])cc1Cl,5,1,6,1,23,-4
CCOC(=O)C1CCCN(S(=O)(=O)c2ccc(S(=O)(=O)N(CC)CC)cc2)C1 (stereo not given),-12,110*,x,3,-8,1
Cc1ccc(C2(C)NC(=O)N(CC(=O)NNC(=O)c3cc(C)oc3C)C2=O)cc1 (stereo not given),7,-9,-13,0,11,0
CCc1nc(N2CCN(Cc3ccc4c(c3)OCO4)CC2)c2oc3ccccc3c2n1,26,-5,81*,-3,30,-4
COc1ccc(S(=O)(=O)N(CC(=O)NCc2ccncc2)c2cc(C)cc(C)c2)cc1OC,-6,-3,-10,0,11,-3
CCOC(=O)c1cccc(C2=CC(=O)C[C@H](c3ccc(Cl)cc3)C2)c1,x,2,77*,1,18,-3
CC(C)(CNC(=O)CC1C(=O)NCCN1Cc1cccc(F)c1F)N1CCOCC1 (stereo not given),-1,-2,-10,0,-14,-2
CCOC(=O)C1=C(N)Oc2cc(O)ccc2C1c1cccc(Cl)c1 (stereo not given),38,-3,82*,-1,46,-2
CCOc1ccc(CCNC(=O)COC(=O)C2=NNC(=O)CC2)cc1OCC,-5,1,-10,0,5,-4
Fc1ccc(N/N=C/c2ccncc2)c(F)c1,0,3,90*,3,-42,2
CCCCN(C)S(=O)(=O)c1ccc(C(=O)Nc2nnc(-c3cccs3)o2)cc1,101*,11,111*,3,45,-5
CCc1nnc(NC(=O)c2nc(Cl)ccc2Cl)s1,1,-4,-23,-2,8,-3
Cc1cc(=O)[nH]c(SCC(=O)Nc2ccc(Br)cc2)c1C#N,55*,6,46,0,-4,0
CC1(C(=O)O)CCC(C(=O)Nc2cccc(F)c2)C1(C)C (stereo not given),-3,-6,-9,0,14,-2
C/C(=N\NC(=O)c1c(Cl)c(C)nn1C)c1cccc(NC(=O)c2cccc(F)c2)c1,55*,5,3,0,-6,-2
Cc1ccc(C)c(N2CCN(C(=O)c3ccc4nc(-c5ccco5)c(-c5ccco5)nc4c3)CC2)c1,30,1,0,1,0,-3
C=CCn1c(SCCCC)nc(O)cc1=O,15,-2,-1,-1,6,-2
COc1ccc(C(C[N+](=O)[O-])c2c(C)[nH]c3ccccc23)cc1OC (stereo not given),-1,x,x,-1,3,-1
N#C/C(=N\Nc1ccc(S(=O)(=O)N2CCCCCC2)cc1)C(N)=S,114*,x,36,-1,38,7
O=C(Cn1nnc(-c2cc(C(F)(F)F)cc(C(F)(F)F)c2)n1)NNC(=S)Nc1ccc(Cl)cc1,78*,3,-7,-1,0,-2
COc1ccccc1/C=C/c1ccc2cccc(O)c2n1,97*,18,29,5,-53,6
SMILES,SKKanGAS inh,Beta apoptosis,CSC inhib,UPR CHOP act,Mdm2 MdmX PPI,UPR XBP1 act
O=C(NC(=S)Nc1nc2c(s1)CCCC2)c1ccc(C(=O)c2ccccc2)cc1,31,10,57,-2,4,-1
CSc1ccccc1NC(=S)NCc1ccc(Cl)cc1,10,0,11,4,-15,-1
O=C(NNC(=S)Nc1cccc(C(F)(F)F)c1)c1ccc(Cl)cc1Cl,67*,8,45,3,8,0
CC(C)Nc1nc(Oc2ccc(Cl)cc2Cl)cc(C(F)(F)F)n1,79*,2,x,-1,6,-3
Cc1ccc(OCCOCCN2CCN(C)CC2)c(C(C)(C)C)c1,4,-1,59,0,-9,-3
CCC1CCCCN1S(=O)(=O)c1ccc(C(=O)Nc2nnc(C3=COCCO3)o2)cc1 (stereo not given),79*,-2,21,-1,25,-5
O=C1CSc2ccc(C(=O)Nc3cccc(S(=O)(=O)Nc4ccc(Br)cc4)c3)cc2N1,73*,41,87*,0,28,-2
COc1ccc(C(C(=O)NC2CCCC2)N(C(=O)c2snc(-c3ccc(F)cc3)c2N)c2ccc(OC)cc2)cc1 (stereo not given),8,15,-9,2,21,0
CN1CCN(CCC(=O)N2c3ccccc3Sc3ccc(C(F)(F)F)cc32)CC1,-5,2,-1,-2,13,0
COc1ccccc1N1CCN(C(=O)c2oc3ccc(F)cc3c2C)CC1,-1,3,41,0,34,0
S=c1[nH]c(-c2ccccc2)cn1/N=C/c1cccc2ccccc12,57*,6,59,1,34,1
Nc1nc(Nc2ccccc2)nc2ccccc12,5,35,22,3,-217,9
CCn1c(NC(=O)/C=C/c2ccc(F)cc2)nc2ccccc21,62*,19,20,1,42,3
O=C(Nc1ccc(OC(F)F)c(Cl)c1)Nc1ccc2c(c1)OCO2,-4,9,98*,3,40,5
COCc1c(C(C)C)nc(C(C)C)c(/C=C/[C@@H](O)C[C@@H](O)CC(=O)O)c1-c1ccc(F)cc1,7,46,106*,x,x,x
c1ccc(CCNc2ncnc3ccccc23)cc1,6,100*,-1,3,-1,-1
O=C(CNc1ccc2ccccc2c1)N/N=C/c1ccc([N+](=O)[O-])o1,83*,6,13,-1,18,-2
O=S(=O)(NCc1ccncc1)c1ccc(Br)s1,-7,116*,5,4,14,0
Oc1c(/C=C/C=C/C=Nc2ccccc2)sc(=S)n1Cc1ccccc1,13,-1,-6,-1,-1,-5
CCOc1ccc(N2CC(C(=O)Nc3nnc(Cc4ccc(OC)cc4)s3)CC2=O)cc1 (stereo not given),-21,-5,-4,-1,19,4
COc1cccc(OC)c1C(=O)Nc1cccc(-c2ccc(N3CCOCC3)nn2)c1,3,5,-10,0,5,1
C[C@@H]1CC=C[C@H]2[C@H]1C(=O)N(Cc1ccccc1)[C@H]2c1ccc(C(F)(F)F)cc1,36,-3,15,-1,9,0
